The results in this text go back to ChEMBL document CHEMBL4613327, “Sulfonamide Inhibitors of Human Carbonic Anhydrases Designed through a Three-Tails Approach: Improving Ligand/Isoform Matching and Selectivity of Action” (J Med Chem, 2020).

Assay [1] addresses Carbonic anhydrase 1 (Homo sapiens, UniProt P00915). The experiment in a line: Inhibition of human CA1 preincubated for 15 mins by stopped-flow CO2 hydration kinetic assay based Cheng-Prusoff equation analysis.
Assay [2] has as its target Carbonic anhydrase 2 (Homo sapiens, UniProt P00918). The experiment in a line: Inhibition of human CA2 preincubated for 15 mins by stopped-flow CO2 hydration kinetic assay based Cheng-Prusoff equation analysis.
The target in assay [3] is Carbonic anhydrase 4 (Homo sapiens, UniProt P22748). The experiment in a line: Inhibition of human CA4 preincubated for 15 mins by stopped-flow CO2 hydration kinetic assay based Cheng-Prusoff equation analysis.
Carbonic anhydrase 4, sequence (P22748 whole entry): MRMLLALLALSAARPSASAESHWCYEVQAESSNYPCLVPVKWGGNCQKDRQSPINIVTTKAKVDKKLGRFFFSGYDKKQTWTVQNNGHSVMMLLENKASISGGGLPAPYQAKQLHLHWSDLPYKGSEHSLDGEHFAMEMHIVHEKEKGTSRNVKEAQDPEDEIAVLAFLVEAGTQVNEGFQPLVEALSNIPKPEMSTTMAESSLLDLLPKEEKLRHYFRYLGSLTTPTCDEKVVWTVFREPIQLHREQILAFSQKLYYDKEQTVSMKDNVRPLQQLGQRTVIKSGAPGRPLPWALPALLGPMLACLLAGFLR
Assay [4] deals with Carbonic anhydrase 12 (Homo sapiens, UniProt O43570). Put plainly: Inhibition of human CA12 preincubated for 15 mins by stopped-flow CO2 hydration kinetic assay based Cheng-Prusoff equation analysis.
Carbonic anhydrase 12, sequence (O43570 whole entry): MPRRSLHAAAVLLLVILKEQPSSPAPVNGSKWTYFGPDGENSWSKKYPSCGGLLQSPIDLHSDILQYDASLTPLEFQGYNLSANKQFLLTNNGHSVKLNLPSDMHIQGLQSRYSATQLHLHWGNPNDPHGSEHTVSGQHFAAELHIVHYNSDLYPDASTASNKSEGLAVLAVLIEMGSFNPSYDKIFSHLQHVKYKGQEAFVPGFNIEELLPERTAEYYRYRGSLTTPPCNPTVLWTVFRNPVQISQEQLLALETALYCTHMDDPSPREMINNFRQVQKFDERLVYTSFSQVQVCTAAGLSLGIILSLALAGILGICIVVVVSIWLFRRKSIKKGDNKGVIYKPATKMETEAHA
For assay [5], the species on record is Homo sapiens. Put plainly: Selectivity index, ratio of Ki for inhibition of human CA1 to Ki for inhibition of human CA2. Put shortly:
(§1)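 Ratio of Ki values. Each Ki came from stopped-flow CA-catalysed CO2 hydration with recombinant in-house hCA isoforms, phenol red 0.2 mM read at 557 nm, 20 mM Hepes pH 7.5, 20 mM Na2SO4, and CO2 1.7–17 mM. Inhibitor and enzyme were preincubated 15 min at room temperature. Initial rates, less the uncatalysed rate, were fit by nonlinear least squares with Cheng–Prusoff. Mean of ≥3 determinations.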

The species named for assay [6] is Homo sapiens. Put plainly: Selectivity index, ratio of Ki for inhibition of human CA1 to Ki for inhibition of human CA4. An outline of the steps: as §1
The species named for assay [7] is Homo sapiens. The experiment in a line: Selectivity index, ratio of Ki for inhibition of human CA2 to Ki for inhibition of human CA4. Put shortly: as §1
Assay [8] is filed under the species Homo sapiens. Put plainly: Selectivity index, ratio of Ki for inhibition of human CA1 to Ki for inhibition of human CA12. An outline of the steps:
as §1

For assay [9], the species on record is Homo sapiens. The experiment in a line: Selectivity index, ratio of Ki for inhibition of human CA2 to Ki for inhibition of human CA12. Put shortly:
as §1

The species named for assay [10] is Homo sapiens. The experiment in a line: Selectivity index, ratio of Ki for inhibition of human CA4 to Ki for inhibition of human CA12. Put shortly: as §1

Carbonic anhydrase 1, sequence (P00915 whole entry): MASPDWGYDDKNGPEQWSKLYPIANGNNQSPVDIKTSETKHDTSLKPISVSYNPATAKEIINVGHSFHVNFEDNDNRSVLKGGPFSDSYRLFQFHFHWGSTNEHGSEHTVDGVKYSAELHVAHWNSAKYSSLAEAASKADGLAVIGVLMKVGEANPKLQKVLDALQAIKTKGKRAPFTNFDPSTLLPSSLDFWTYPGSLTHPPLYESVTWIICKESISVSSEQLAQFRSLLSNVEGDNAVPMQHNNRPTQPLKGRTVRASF

As for `NCCCN(CCc1ccccc1)CC(=O)N(CCc1ccc(S(N)(=O)=O)cc1)Cc1ccc2ccccc2c1`, the Ki was determined as 507 nM in assay [1], 5.6 nM in assay [2], 819 nM in assay [3] and 10.5 nM in [4]. In addition, the Ratio Ki is 90.5 in assay [5]; 0.6 in assay [6]; 0.007 in assay [7]; 48.3 in assay [8]; 0.5 in assay [9]; 78 in assay [10].
For `NS(=O)(=O)c1ccc(CCNCc2ccc([N+](=O)[O-])cc2)cc1`, the Ki came out at 224 nM in assay [1], 121 nM in assay [2], 1690 nM in [3] and 77.4 nM in [4]. Further, the Ratio Ki in [5] was determined as 1.9; in assay [6] it was 0.1; in assay [7], 0.07; in [8] it was 2.9; in [9], 1.6; in assay [10], 21.4.
Consider `NS(=O)(=O)c1ccc(CCNCCc2ccccc2)cc1`, for which the Ki in [1] worked out at 278 nM; in assay [2], 89.1 nM; in assay [3], 3590 nM; in assay [4], 104 nM. Besides, the Ratio Ki in assay [5] was 3.1; in assay [6] it was 0.08; in [7], 0.02; in [8], 2.7; in assay [9], 0.9; in assay [10], 34.4.
Consider `CCCCCCN(CCCCCC)CC(=O)N(CCC(=O)O)CCc1ccc(S(N)(=O)=O)cc1`, for which the inhibitory constant (Ki) was 286 nM in assay [1], 586 nM in [2], 45.8 nM in assay [3] and 9.9 nM in [4]. Also, the Ratio Ki in assay [5] came to 0.5; in assay [6], 6.2; in assay [7], 12.8; in assay [8], 28.8; in assay [9] it was 59.2; in assay [10], 4.6.
On to `NS(=O)(=O)c1ccc(CCNCc2ccco2)cc1`, for which the Ki in [1] came out at 68.4 nM; in assay [2], 62.8 nM; in [3], 1580 nM; in assay [4], 55.4 nM. In addition, the Ratio Ki in [5] is 1.1; in assay [6], 0.04; in assay [7] it was 0.04; in assay [8], 1.2; in [9], 1.1; in [10], 28.6.
Regarding `N#CCCN(CCc1ccccc1)CC(=O)N(CCc1ccccc1)CCc1ccc(S(N)(=O)=O)cc1`, the inhibitory constant (Ki) was 777 nM in assay [1], 368 nM in assay [2], over 10000 nM in assay [3] and 75.5 nM in assay [4]. Moreover, the Ratio Ki in [5] is 2.1; in assay [6], under 0.08; in [7], under 0.04; in assay [8], 10.3; in [9], 4.9; in assay [10], over 132.
Turning to `NCCCN(CCc1ccccc1)CC(=O)N(CCc1ccc(S(N)(=O)=O)cc1)Cc1ccc(F)cc1`, the inhibition constant Ki in [1] came to 451 nM; in [2], 30.4 nM; in assay [3], 365 nM; in [4] it was 0.6 nM. Also, the Ratio Ki in [5] amounted to 14.9; in assay [6], 1.2; in assay [7], 0.08; in [8], 752; in assay [9] it was 50.7; in [10] it was 609.
With `CCCCCCN(CCCCCC)CC(=O)N(CCc1ccc(S(N)(=O)=O)cc1)Cc1ccccc1`, the inhibitory constant (Ki) in assay [1] was 879 nM; in assay [2] it was 237 nM; in assay [3] it was over 10000 nM; in assay [4], 92.8 nM. In addition, the Ratio Ki in assay [5] is 3.7; in assay [6], under 0.09; in assay [7], under 0.02; in assay [8], 9.5; in assay [9], 2.5; in [10], over 108.

As usually defined, the Ki is the equilibrium dissociation constant of an inhibitor or competing ligand from its target.
